# Experimental data: ChEMBL document CHEMBL5136979, “An Open Drug Discovery Competition: Experimental Validation of Predictive Models in a Series of Novel Antimalarials” (J Med Chem, 2021)
# Active and inactive are the calls of the source.
# Legend:
# [1] = system: Plasmodium falciparum; assay: Inhibition of Plasmodium falciparum Dd2 ATP4 assessed as increase in cytosolic [Na+] at 1 uM by fluorescence spectrometry
# Procedure, shortened: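 Dd2 trophozoites freed from erythrocytes with saponin (0.05% w/v final), loaded with Na+-sensitive dye SBFI. Fluorescence measured and calibrated at 37 °C in plate reader or 1 mL cuvette suspensions. Compound tested at 1 μM. Scored as active if it raised cytosolic [Na+] like 50 nM cipargamin.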
# [2] = system: Plasmodium falciparum; assay: Antimalarial activity against chloroquine-sensitive Plasmodium falciparum 3D7 assessed as parasite growth inhibition; type: functional, organism-based
# Procedure, shortened: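 P. falciparum 3D7 asexual blood stages grown in 5% human RBC suspension in RPMI 1640 with 0.5% Albumax II, 12 mM bicarbonate, 0.2 mM hypoxanthine (pH 7.3), gentamicin, 37 °C, 1% O2/3% CO2/N2. 10-point, 1-in-3 dilution series from 10 or 25 μM top. SYBR Green I DNA fluorescence (ex 485/em 528 nm). IC50 from ≥3 independent experiments.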
# [3] = system: Plasmodium falciparum; assay: Inhibition of Plasmodium falciparum Dd2 ATP4 assessed as increase in cytosolic pH at 5 uM by fluorescence spectrometry
# Procedure, shortened: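 Saponin-isolated (0.05% w/v final) Dd2 trophozoites loaded with pH-sensitive dye BCECF. Fluorescence read and calibrated at 37 °C in plate reader or 1 mL suspensions. Compound at 5 μM. Scored as active if it caused cytosolic alkalinization like 50 nM cipargamin.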
SMILES,inhibition [1],inhibition [3],IC50 [2]
CC(O)COc1cncc2nnc(-c3ccc(OC(F)F)cc3)n12 (stereo not drawn),–,–,> 25000 nM
O=C(Cc1cccc(Cl)c1)Nc1cn2c(-c3ccc(OC(F)F)cc3)nnc2cn1,–,–,> 10000 nM
Cc1ccc(COc2cncc3nnc(-c4ccc(C(C)C)cc4)n23)cn1,–,–,> 25000 nM
FC(F)Oc1ccc(-c2nnc3cncc(OCC(F)(F)F)n23)cc1,–,–,> 10000 nM
FC(F)Oc1ccc(-c2nnc3cncc(OCCc4ccco4)n23)cc1,–,–,1240 nM
NCc1cccc(CCOc2cncc3nnc(-c4ccc(Cl)cc4)n23)c1,–,–,10000 nM
Fc1ccc(CCNc2cn3c(-c4ccc(OC(F)F)cc4)nnc3cn2)cc1,–,–,> 10000 nM

# More lines, main results first:
inhibition [1],inhibition [3],SMILES,IC50 [2]
Active,Active,Nc1cccc(CCOc2cncc3nnc(-c4ccc(Cl)cc4)n23)c1,2420 nM
Active,Active,O=C(Nc1ccc(F)c(Cl)c1)c1cncc2nnc(-c3ccc(OC(F)F)cc3)n12,191 nM
Active,Active,O=C(NCc1cccc(C(F)(F)F)c1Cl)c1cncc2nnc(-c3ccc(OC(F)F)cc3)n12,309 nM
Active,Active,O=C(Nc1ccc(Cl)cc1)c1cncc2nnc(-c3ccc(OC(F)F)cc3)n12,5000 nM
Active,Active,O=C(Nc1ccnc(C(F)(F)F)c1)c1cncc2nnc(-c3ccc(OC(F)F)cc3)n12,140 nM
Active,Active,FC(F)Oc1ccc(-c2nnc3cncc(OCCc4ccccc4)n23)cc1,370 nM
Active,Active,CC(C)(C)Oc1ccc(-c2nnc3cncc(OCC(O)c4ccc(F)c(F)c4)n23)cc1 (stereo not drawn),460 nM
